Measurements reported in ChEMBL document CHEMBL1133298, “N1-Arylsulfonyl-N2-(1-aryl)ethyl-3-phenylpropane-1,2-diamines as novel calcimimetics acting on the calcium sensing receptor” (Bioorg Med Chem Lett, 2000).

molecular target: T1, Extracellular calcium-sensing receptor (Rattus norvegicus) (UniProt P48442); assay: Compound was evaluated for accumulation of [3H]- IP in CHO (CaSR) cells expressing rat cloned calcium sensing receptor; assay type: functional, cell-based
T1 sequence (whole entry): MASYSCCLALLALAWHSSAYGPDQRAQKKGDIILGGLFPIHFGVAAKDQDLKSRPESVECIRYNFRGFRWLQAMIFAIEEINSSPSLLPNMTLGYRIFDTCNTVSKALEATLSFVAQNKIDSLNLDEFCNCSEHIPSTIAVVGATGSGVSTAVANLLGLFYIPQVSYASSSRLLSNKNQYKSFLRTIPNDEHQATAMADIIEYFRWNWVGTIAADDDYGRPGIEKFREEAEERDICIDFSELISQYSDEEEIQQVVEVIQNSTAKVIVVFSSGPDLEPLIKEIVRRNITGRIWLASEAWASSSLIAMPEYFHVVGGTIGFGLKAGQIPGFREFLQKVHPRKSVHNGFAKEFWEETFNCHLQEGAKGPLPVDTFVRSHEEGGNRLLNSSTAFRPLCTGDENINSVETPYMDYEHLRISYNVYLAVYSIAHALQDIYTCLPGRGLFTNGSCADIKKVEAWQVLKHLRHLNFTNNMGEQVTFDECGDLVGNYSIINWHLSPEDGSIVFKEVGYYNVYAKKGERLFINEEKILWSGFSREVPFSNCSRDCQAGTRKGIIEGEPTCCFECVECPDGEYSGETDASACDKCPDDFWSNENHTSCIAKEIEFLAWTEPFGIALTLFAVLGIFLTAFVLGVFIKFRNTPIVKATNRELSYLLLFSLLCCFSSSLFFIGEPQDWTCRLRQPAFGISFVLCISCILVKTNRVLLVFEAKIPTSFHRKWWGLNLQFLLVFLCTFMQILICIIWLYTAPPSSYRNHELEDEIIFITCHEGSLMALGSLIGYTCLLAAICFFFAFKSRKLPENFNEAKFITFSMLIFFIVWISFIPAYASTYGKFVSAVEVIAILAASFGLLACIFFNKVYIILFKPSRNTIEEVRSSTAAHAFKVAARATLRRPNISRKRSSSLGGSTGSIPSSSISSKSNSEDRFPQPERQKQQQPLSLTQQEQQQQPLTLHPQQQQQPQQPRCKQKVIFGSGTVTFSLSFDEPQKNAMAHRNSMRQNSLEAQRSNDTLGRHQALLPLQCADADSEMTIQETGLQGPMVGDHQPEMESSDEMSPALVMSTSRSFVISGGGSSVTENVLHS
Summary of the method: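 CHO cells stably transfected with calcium sensing receptor cloned from rat brain. Grown in basal Ham's F-12 (0.3 mM Ca2+, 0.6 mM Mg2+) and prelabeled overnight with 0.5 µCi/mL myo-[3H]inositol. Drugs were made up at 10 mM in ethanol (stock), diluted in basal medium and tested at 10 µM with 2 mM extracellular Ca2+ at 37 °C. [3H]IP accumulation (phospholipase C activity) is given as % of the maximal response to 10 mM Ca2+, mean ±S.E.M.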

Row | Structure (SMILES) | Accumulation [%]
1 | COc1ccc(S(=O)(=O)NC(CNC(C)c2cccc3ccccc23)Cc2ccccc2Cl)cc1 (centres undefined) | 60
2 | COc1cccc([C@@H](C)NCCCc2ccccc2Cl)c1 | 106
3 | COc1ccc(S(=O)(=O)NC(CNC(C)c2cccc3ccccc23)Cc2ccccc2OC)cc1 (centres undefined) | 65
4 | CC(NCC(Cc1ccccc1)NS(=O)(=O)c1cccc(Cl)c1)c1cccc2ccccc12 (centres undefined) | 83
5 | CC(NCC(Cc1ccccc1)NS(=O)(=O)c1ccccc1Cl)c1cccc2ccccc12 (centres undefined) | 79
6 | COc1ccc(S(=O)(=O)NC(CNC(C)c2cccc3ccccc23)Cc2ccccc2)cc1OC (centres undefined) | 97
7 | COc1ccc(S(=O)(=O)NC(CNC(C)c2cccc3ccccc23)Cc2ccc3c(c2)OCO3)cc1 (centres undefined) | 47
8 | COc1ccc(CC(CNC(C)c2cccc3ccccc23)NS(=O)(=O)c2ccc(OC)cc2)cc1 (centres undefined) | 45

The remaining lines, values ahead:

Row | Accumulation [%] | Structure (SMILES)
9 | 68 | Cc1ccc(S(=O)(=O)NC(CNC(C)c2cccc3ccccc23)Cc2ccccc2)cc1 (centres undefined)
10 | 16 | Cc1ccc(S(=O)(=O)NC(CNC(C)c2ccccc2)Cc2ccccc2)cc1 (centres undefined)
11 | 36 | COc1cccc(C(C)NCC(Cc2ccccc2)NS(=O)(=O)c2ccc(C)cc2)c1 (centres undefined)
12 | 8 | CC(NCC(Cc1ccccc1)NS(=O)(=O)c1ccc([N+](=O)[O-])cc1)c1ccccc1 (centres undefined)
13 | 38 | CC(NCC(Cc1ccccc1)NS(=O)(=O)c1ccc(Cl)cc1)c1cccc2ccccc12 (centres undefined)
14 | 34 | COc1ccc(S(=O)(=O)NC(CNC(C)c2cccc(OC)c2)Cc2ccccc2)cc1 (centres undefined)
15 | 28 | CC(NCC(Cc1ccccc1)NS(=O)(=O)c1ccc([N+](=O)[O-])cc1)c1cccc2ccccc12 (centres undefined)
16 | 2 | CC(NCC(Cc1ccccc1)NS(=O)(=O)c1ccc(N)cc1)c1ccccc1 (centres undefined)
17 | 27 | CC(NCC(Cc1ccccc1)NS(=O)(=O)c1ccc(C(F)(F)F)cc1)c1cccc2ccccc12 (centres undefined)
18 | 80 | COc1ccc(S(=O)(=O)NC(CNC(C)c2cccc3ccccc23)Cc2ccccc2)cc1 (centres undefined)
19 | 78 | CC(NCC(Cc1ccccc1)NS(=O)(=O)c1ccccc1)c1cccc2ccccc12 (centres undefined)
